Measured values from ChEMBL document CHEMBL4406862, “Chalcone derivatives targeting mitosis: synthesis, evaluation of antitumor activity and lipophilicity” (Eur J Med Chem, 2019).
Activity calls are given as the source filed them. The calls are words filed in the database; no cut-off is given here.

Tests used:
[1] = system: MCF7; test: Antiproliferative activity against human MCF7 cells assessed as reduction in cell viability incubated for 48 hrs by sulforhodamine B assay; assay type: functional; details: MCF7, 48 h
Summary of the method: (§1)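 Cells in RPMI-1640 with 5% FBS, 37 °C, 5% CO2; seeded 0.05×10^6 cells/well, 24 h, then two-fold serial dilutions from 0 to 150 μM (DMSO up to 0.25%) for 48 h. TCA fixation, SRB stain 30 min, dye solubilized in 10 mM Tris, absorbance 515 nm. GI50 from dose-response curve; mean ± SD, at least three independent experiments in duplicate.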

[2] = Antiproliferative activity against human A375-C5 cells assessed as reduction in cell viability incubated for 48 hrs by sulforhodamine B assay; assay type: functional; details: A375-C5, 48 h; summary of the method: as §1
[3] = system: NCI-H460; test: Antiproliferative activity against human NCI-H460 cells assessed as reduction in cell viability incubated for 48 hrs by sulforhodamine B assay; assay type: functional; details: NCI-H460, 48 h; summary of the method: as §1
[4] = Lipophilicity, log k of compound in DMPC/buffer incubated for 30 mins by spectrophotometry; assay type: physicochemical; details: 0.5 h
Summary of the method: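 DMPC liposomes made by thin-film hydration in HEPES buffer, extruded at 40 °C. Fixed compound concentration with DMPC 50–1000 μM, incubated 30 min at 37 °C, pH 7.4; spectra 250–500 nm against compound-free references. Second-derivative values fitted (nonlinear least squares) versus lipid concentration to give Kp; lipid molar volume 0.66 L mol⁻¹; mean ± SD of at least three experiments.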

[5] = n-Octanol/water partition coefficient, log P of the compound incubated for 30 mins by spectrophotometry; assay type: physicochemical
[6] = system: NCI-H460; test: Induction of mitotic arrest in human NCI-H460 cells assessed as accumulation of bright round shape cells at 1 uM incubated for 15 hrs by phase contrast microscopy; assay type: functional, cell-based
[7] = system: NCI-H460; test: Induction of mitotic arrest in human NCI-H460 cells assessed as mitotic index 1 uM incubated for 15 hrs by DAPI staining based phase contrast microscopy (reference value: 11.3 %); assay type: functional
[8] = system: NCI-H460; test: Cytotoxicity against human NCI-H460 cells assessed as reduction in cell viability at 25 nM incubated for 48 hrs by MTT assay; assay type: functional, cell-based
Summary of the method: (§2)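 MTT 0.5 mg/ml in serum-free medium 4 h; formazan dissolved in isopropanol/Triton/HCl 2 h; absorbance 570 nm. Viability relative to untreated cells; mean ± SD of at least three independent experiments.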

[9] = system: NCI-H460; test: Induction of mitotic arrest in human NCI-H460 cells assessed as accumulation of bright round shape cells at 3 times of GI50 incubated for 15 hrs by phase contrast microscopy; assay type: functional, cell-based
[10] = system: NCI-H460; test: Induction of mitotic arrest in human NCI-H460 cells assessed as condensed chromosome at 3 times of GI50 incubated for 15 hrs by DAPI staining based phase contrast microscopy; assay type: functional, cell-based
Summary of the method: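 NCI-H460 treated 15 h at 3×GI50; DAPI staining of DNA viewed to detect condensed chromosomes of mitotic cells.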

[11] = system: NCI-H460; test: Induction of mitotic arrest in human NCI-H460 cells assessed as mitotic index at 3 times of GI50 incubated for 15 hrs by DAPI staining based phase contrast microscopy (reference value: 11.3 %); assay type: functional
[12] = system: NCI-H460; test: Induction of mitotic arrest in human NCI-H460 cells assessed as abnormal mitotic spindle morphology at 3 times of GI50 incubated for 15 hrs by immunostaining based fluorescence microscopy; assay type: functional, cell-based
Summary of the method: (§3)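 NCI-H460 on poly-L-lysine coverslips treated 15 h at 3×GI50; fixed in 2% paraformaldehyde, 0.5% Triton X-100 permeabilization, 10% FBS blocking; mouse anti-α-tubulin (1:2500) then Alexa Fluor 488 secondary (1:1500); DAPI 2 µg/mL. Fluorescence microscopy of spindles; multipolar spindles as percentage of total spindles; mean ± SD, three independent experiments.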

[13] = system: NCI-H460; test: Induction of mitotic arrest in human NCI-H460 cells assessed as decrease in chromosome align at metaphase plate at 3 times of GI50 incubated for 15 hrs by DAPI staining based fluorescence microscopy; assay type: functional, cell-based; summary of the method: as §3
[14] = system: NCI-H460; test: Induction of mitotic arrest in human NCI-H460 cells assessed as multipolar spindles at 3 times of GI50 incubated for 15 hrs by fluorescence microscopy (reference value: 2 %); assay type: functional; summary of the method: as §3
[15] = system: NCI-H460; test: Induction of cell death in human NCI-H460 cells assessed as abnormal nuclear morphology at 3 times of GI50 incubated for 24 hrs by DAPI staining based fluorescence microscopy; assay type: functional
Summary of the method: (§4)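 NCI-H460 cells exposed 24 h, DAPI-stained for DNA, nuclear morphology and micronucleation examined by fluorescence microscopy.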

[16] = system: NCI-H460; test: Induction of cell death in human NCI-H460 cells assessed as micronucleation at 3 times of GI50 incubated for 24 hrs by DAPI staining based fluorescence microscopy; assay type: functional; summary of the method: as §4
[17] = system: NCI-H460; test: Cytotoxicity against human NCI-H460 cells assessed as reduction in cell viability at 1 times of GI50 incubated for 48 hrs by MTT assay relative to control; assay type: functional; summary of the method: as §2
[18] = system: NCI-H460; test: Cytotoxicity against human NCI-H460 cells assessed as reduction in cell viability at 0.5 times of GI50 incubated for 48 hrs by MTT assay relative to control; assay type: functional; summary of the method: as §2
[19] = system: NCI-H460; test: Potentiation of paclitaxel-induced cytotoxicity against human NCI-H460 cells assessed as reduction in cell viability at 1 times of GI50 incubated for 48 hrs by MTT assay (reference value: 92.3 %); assay type: functional; summary of the method: as §2
[20] = system: NCI-H460; test: Potentiation of paclitaxel-induced cytotoxicity against human NCI-H460 cells assessed as reduction in cell viability at 0.5 times of GI50 incubated for 48 hrs by MTT assay (reference value: 92.3 %); assay type: functional; summary of the method: as §2

Row | GI50 [1] [µM] | GI50 [3] [µM] | log Kp [4] | logP at 0.5 h [5] | Compound | GI50 [2] [µM] | further results
1 | 6.49 | 10.8 | 3.29 | 3.35 | COc1cc(/C=C/C(=O)c2ccc(OC)c(OC)c2)cc(OC)c1 | 3.45 | –
2 | 12.1 | 8.44 | 2.77 | 4.35 | O=C(/C=C/c1ccc(Cl)c(Cl)c1)c1cccs1 | 7.25 | –
3 | 4.28 | 4.44 | 3.52 | 3.43 | COc1cc(/C=C/C(=O)c2cc(C)cs2)cc(OC)c1 | 3.33 | –
4 | 14 | 16.9 | 3.75 | 2.5 | COc1cc(C2OC2C(=O)c2cc(C)cs2)cc(OC)c1OC (stereo not given) | 6.63 | –
5 | 5.95 | 5.06 | 3.49 | 2.99 | COc1cc(/C=C/C(=O)c2cccs2)cc(OC)c1OC | 3.63 | –
6 | 8.41 | 9.61 | 4.1 | 4.54 | COc1ccc(C(=O)/C=C/c2cc(Cl)cc(Cl)c2)cc1OC | 4.51 | –
7 | 12.2 | 11.8 | 4.43 | 4.67 | Cc1csc(C(=O)/C=C/c2cc(Cl)cc(Cl)c2)c1 | 7.14 | –
8 | 7.7 | 7.12 | 3.41 | 3.14 | COc1cc(/C=C/C(=O)c2cccs2)cc(OC)c1 | 4.15 | –
9 | 9.75 | 8.35 | 4.29 | 3.22 | COc1cc(/C=C/C(=O)c2cc3cccc(O)c3o2)cc(OC)c1OC | 8.57 | Activity [9]: Active; Activity [10]: Active; Activity [11]: 25.8 - 49.37%; Activity [12]: Active; Activity [13]: Active
10 | 12.6 | 13.6 | 3.49 | 3.02 | COc1cc(OC)c(OC)cc1/C=C/C(=O)c1cccs1 | 11.1 | –
11 | 6.89 | 6.61 | 3.68 | 4.19 | COc1cc(/C=C/C(=O)c2cc3ccccc3s2)cc(OC)c1OC | 6.9 | Activity [9]: Active; Activity [10]: Active; Activity [11]: 25.8 - 49.37%; Activity [12]: Active; Activity [13]: Active
12 | 23.9 | 17.8 | 3.62 | 3.07 | COc1ccc(/C=C/C(=O)c2cccs2)cc1OC | 17.8 | –
13 | 11.7 | 8.34 | 4.33 | 4.38 | O=C(/C=C/c1cc(Cl)cc(Cl)c1)c1cccs1 | 5.38 | –
14 | 5.56 | 6.28 | 3.53 | 3.23 | COc1cc(/C=C/C(=O)c2ccc(C)s2)cc(OC)c1OC | 5.7 | Activity [9]: Active; Activity [10]: Active; Activity [11]: 25.8 - 49.37%; Activity [12]: Active; Activity [13]: Active; Activity [14]: 28%; Activity [15]: Active; Activity [16]: Active; Activity [17]: 67.9%; Activity [18]: 96.9%; Activity [19]: 46.8%; Activity [20]: 51.8%
15 | 15.1 | 27.7 | 3.14 | 4.52 | COc1ccc(C(=O)/C=C/c2ccc(Cl)c(Cl)c2)cc1OC | 4.14 | –
16 | 3.97 | 5.6 | 3.3 | 3.22 | COc1ccc(C(=O)/C=C/c2cc(OC)c(OC)c(OC)c2)cc1OC | 2.89 | –

Continued, compound first:

Row | Compound | GI50 [1] [µM] | GI50 [3] [µM] | log Kp [4] | logP at 0.5 h [5] | GI50 [2] [µM] | further results
17 | COc1cc(C2OC2C(=O)c2cccs2)cc(OC)c1OC (stereo not given) | 59.9 | 61.8 | 2.8 | 2.51 | 38.5 | –
18 | COC(=O)Nc1nc2cc(C(=O)c3cccs3)ccc2[nH]1 [NOCODAZOLE] | – | – | – | – | – | Activity [6]: Active; Activity [7]: 73.1%
19 | COc1cc(/C=C/C(=O)c2cc(C)cs2)cc(OC)c1OC | 3.26 | 3.02 | 3.54 | 3.29 | 3.21 | –
20 | CC(=O)O[C@H]1C(=O)[C@@]2(C)[C@H]([C@H](OC(=O)c3ccccc3)[C@]3(O)C[C@H](OC(=O)[C@H](O)[C@@H](NC(=O)c4ccccc4)c4ccccc4)C(C)=C1C3(C)C)[C@]1(OC(C)=O)CO[C@@H]1C[C@@H]2O | – | – | – | – | – | Activity [8]: inactive
21 | COc1ccc(/C=C/C(=O)c2ccc(OC)c(OC)c2)cc1OC | 13.2 | 8.95 | 3.51 | 3.27 | 3.81 | –
22 | Cc1csc(C(=O)/C=C/c2ccc(Cl)c(Cl)c2)c1 | 22.5 | 15.5 | 2.8 | 4.65 | 12.1 | –
23 | COc1cc(-c2cc(-c3cccs3)n[nH]2)cc(OC)c1OC | > 37.5 | > 37.5 | 3.16 | 2.99 | > 37.5 | –
24 | COc1cc(-c2cc(-c3cc(C)cs3)n[nH]2)cc(OC)c1OC | 16.3 | 16.1 | 4.04 | 3.27 | 16.1 | –
25 | COc1cc(OC)c(OC)cc1/C=C/C(=O)c1ccc(OC)c(OC)c1 | 8.52 | 8.74 | 3.35 | 3.24 | 7.1 | –
26 | COc1cc(OC)c(OC)cc1/C=C/C(=O)c1cc(C)cs1 | 10.1 | 7.48 | 3.6 | 3.31 | 6.96 | –
27 | COc1ccc(/C=C/C(=O)c2cc(C)cs2)cc1OC | 10.8 | 15.3 | 3.72 | 3.4 | 11.3 | –
